High-throughput results deposited in PubChem BioAssay by Johns Hopkins Ion Channel Center.
TRPC4 PAM: positive allosteric modulators of TRPC4, primary screen, cell-based, mouse TRPC4beta, HEK293 mu-opioid, Fluo-4 calcium. B-score at 10 µM. Short transient receptor potential channel 4 (Mus musculus), Q9QUQ5. DAMGO EC20, Fluo-4 Ca2+ flux; active compounds read high. actives 0.42% (n = 310,000);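 active = B-score of calcium response area above 5 SD of library B-scores, with initial fluorescence ratio within 5 SD of library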;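 note: B-score of integrated fluorescence ratio over time as area under calcium response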
TRPC4 agonist: activators of mouse TRPC4 channel, primary screen, Fluo4 calcium, HEK293 TRPC4beta/mu-opioid cells; B-score at 10 µM; actives 0.49% (n = 310,000); Short transient receptor potential channel 4 (Mus musculus), Q9QUQ5; Fluo4 calcium fluorescence; active compounds read high;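 active = B-score above 5 SD of library B-scores, and initial fluorescence ratio not above library mean plus 5 SD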;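 note: positive B-score marks a calcium rise read as TRPC4 activation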
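Material: TRPC4beta and mu-opioid receptor HEK293 stable cells | Incubation: 45 min room-temperature Fluo4 loading, 110 s read | Detection: Kinetic Fluo4 calcium fluorescence | Measure: Integrated baseline-normalised fluorescence ratio, converted to per-well B score | Benchmarks: Low control buffer alone, high control maximal DAMGO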
TRPC6 inhibitor: mouse TRPC6 channel inhibitors, primary screen, cell-based, HEK293, membrane potential dye | ACh-evoked depolarization; active compounds read low | actives 1.1% (n = 310,000) | Short transient receptor potential channel 6 (Mus musculus), Q61143 | B-score at 10 µM;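 active = B-score under library mean minus 3 SD, initial fluorescence not abnormally high, positive integrated signal ratio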;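 note: B-score derived from integrated fluorescence ratio over the kinetic read; more negative B-score means stronger inhibition of depolarization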
TRPC6 act: mouse TRPC6 channel activators, primary screen, cell-based, HEK293, membrane potential dye; AID 2550, 2010; HEK293-TRPC6 membrane potential dye fluorescence; active compounds read high; Short transient receptor potential channel 6 (Mus musculus), Q61143; actives 0.13% (n = 310,000); B-score at 10 µM;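 active = B-score of the integrated fluorescence ratio above library mean plus 3 SD, and starting fluorescence ratio within library mean plus 5 SD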;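 note: higher score means more depolarization so channel activation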
TRPC4 inh: inhibitors of mouse TRPC4 channel, primary screen, Fluo4 calcium, HEK293 TRPC4beta/mu-opioid cells; DAMGO-evoked Fluo4 calcium flux; active compounds read low; B-score at 10 µM; actives 0.39% (n = 300,000);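 active = B-score over 3 SD under the library average, no early fluorescence shift, positive overall ratio signal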
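Signal: kinetic Fluo4 fluorescence imaging of calcium influx. Material: stable TRPC4beta/mu-opioid receptor HEK293 cells. Probe or stimulus: DAMGO in two steps, submaximal then maximal.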
* marks the source's active call; other numbers are inactive results; i = inactive. In the library only some 2.3% were active in any assay of this set; here they are far more common.

SMILES	TRPC4 PAM	TRPC4 agonist	TRPC6 inhibitor	TRPC6 act	TRPC4 inh
CNC[C@H](CC1CCCCC1)NC[C@H](Cc1ccccc1)NCCC12CC3CC(CC(C3)C1)C2	i	152*	i	i	i
COc1ccccc1CCC(=O)Nc1cccc(S(=O)(=O)N2CCCC2)c1	i	i	i	i	i
Cc1ccc(NC(=S)N(CCCN(C)C)Cc2cc3cc4c(cc3[nH]c2=O)OCO4)c(C)c1	i	i	i	i	-6*
CSCCC(NC(=O)c1ccco1)C(=O)OC(C)C(=O)NC(=O)NC1CCCCC1 (stereo not given)	i	70*	i	i	i
C=CCc1cc(Cl)ccc1OCCCn1ccnc1	19*	i	i	i	i
COc1ccccc1/C=C/CN1CCCC(CCC(=O)NCc2ccccc2F)C1 (stereo not given)	i	113*	i	i	-6*
CC(C)(C)c1cc[n+](-c2[nH]c(=O)sc2/C=N/N=C(\[O-])c2cccnc2)cc1	i	i	i	i	i
CC(C)c1ccc(N2C(=O)CC(Sc3ncn[nH]3)C2=O)cc1 (stereo not given)	i	i	i	i	i
O=C(CCc1ccccc1)Nc1ccnn1C1CCN(C/C=C/c2ccccc2)CC1	i	i	i	i	-6*
O=S(=O)(NCC1(N2CCOCC2)CCCCC1)c1ccc(Cl)cc1C(F)(F)F	i	47*	i	i	i
CCCCN(C(=O)/C=C/c1ccco1)c1c(N)n(Cc2ccccc2)c(=O)[nH]c1=O	i	i	i	i	i
OC1(c2ccc(Br)cc2)CN(c2ccccc2)C2=[N+]1CCS2 (stereo not given)	i	93*	i	i	i
COc1cc(OC)cc(N(C(=O)c2ccco2)C(C(=O)NC2CCCC2)c2ccc(N3CCOCC3)cc2)c1 (stereo not given)	i	i	i	i	i
Cc1ccc(-c2c(C(=O)N/N=C/c3ccc(OC(C)C)cc3)nnn2-c2nonc2N)cc1	18*	i	i	i	i
Cc1ccc(S(=O)(=O)N2CCN(C)CC2)c2nsnc12	i	i	i	i	i
COc1ccc(N(C)S(=O)(=O)c2cccc(C(=O)NCC(c3cccs3)N(C)C)c2)cc1 (stereo not given)	i	i	i	i	-6*
COc1cc(CN2CCCC(C(=O)N3CCc4ccccc4C3)C2)cc(OC)c1OC (stereo not given)	i	55*	i	i	i
CC(C)CC(=O)N(Cc1ccc(F)cc1)C1CCS(=O)(=O)C1 (stereo not given)	i	i	i	i	i
O=[N+]([O-])c1cc(-c2ccc(/C=N/n3cnnc3)o2)ccc1Cl	i	i	-13*	i	i
CC1CCN(c2nc(Cl)nc(Nc3ccc([N+](=O)[O-])cc3)n2)CC1	47*	i	i	i	i
CC[C@@H]1CC=C[C@H]2[C@H]1C(=O)N(Cc1ccccc1)[C@H]2c1cc(C)ccc1F	i	i	i	i	i
COc1ccc(Cn2c(C)c(C)c(C#N)c2NC(=O)Nc2ccc(Cl)cc2)cc1	i	i	i	i	i
Cc1cccc(CN2CCCC(C(=O)N3CCc4ccccc4C3)C2)c1 (stereo not given)	i	70*	i	i	i
CCCN1C2CCCC1CC(NC(=O)c1ccccc1Br)C2 (stereo not given)	i	i	i	i	i
COc1ccccc1/C=C/C=N/NC(=O)c1ccc2nc[nH]c2c1	i	i	i	i	i
SMILES	TRPC4 PAM	TRPC4 agonist	TRPC6 inhibitor	TRPC6 act	TRPC4 inh
CN1CCN(c2ccc(CNS(=O)(=O)c3ccsc3)cc2)CC1	22*	i	i	i	i
CCOC(=O)C1(CC2CCCCO2)CCN(Cc2nccn2-c2cccc(C)c2)CC1 (stereo not given)	i	i	i	i	i
COC(=O)CS(=O)(=O)c1nnc([C@H](Cc2ccccc2)NC(=O)OC(C)(C)C)o1	i	i	i	i	-5*
COc1ccc(CC(=O)NCc2csc(-c3cccs3)n2)cc1OC	i	i	i	i	i
O=C1CCCc2c1[nH]c1ccc(Cl)cc21	i	i	i	i	i
Cc1cccc(OCC(=O)NC(=S)NNC(=O)c2ccncc2)c1	i	i	i	i	i
CN1CCN(c2nc(-c3ccccc3)c3cc(Cl)ccc3n2)CC1	i	i	i	i	i
CC(C)Cn1c(CN2CCN(C)C(CCO)C2)nc2ccccc21 (stereo not given)	19*	i	i	i	i
CCC(C)NC(=O)c1ccc(NC(=O)C2=C(C)OCCS2)cc1 (stereo not given)	i	i	i	i	i
Cc1cc2ccccn2c1C(=O)c1nc(NCc2ccco2)ncc1Cl	13*	i	i	i	i
C=CCN1CC(=O)N2C(c3ccccc3)c3[nH]c4ccccc4c3C[C@H]2C1=O (stereo not given in full)	13*	i	i	i	i
Cc1ccccc1N1CCN(S(=O)(=O)Cc2ccccc2)CC1	i	i	i	i	i
Cc1cnc(C(=O)Nc2cc(S(=O)(=O)N3CCOCC3)ccc2N2CCN(C)CC2)cn1	11*	i	i	i	i
O=C(Nc1ccccn1)c1ccc(Cl)c(S(=O)(=O)N2CCCCCC2)c1	i	i	i	i	i
CCN1CCCC1CNCc1cccc(OC)c1OCc1ccc(F)cc1 (stereo not given)	i	58*	i	i	i
O=C(N/N=C/c1ccccn1)c1ccc([N+](=O)[O-])cc1Cl	i	i	i	i	i
CCN(C(=S)NCc1ccccc1)c1ccccc1	i	i	i	i	i
CCOC(=O)C1=NNC(C(=O)c2ccc(Cl)cc2)C1c1ccc(OC)cc1 (stereo not given)	15*	i	i	i	i
CCOCCCNS(=O)(=O)c1ccc(NC(=O)N2c3ccccc3Sc3ccccc32)cc1	i	i	i	i	i
COCc1cc(CN2CCCC(C(=O)c3cccc(C(F)(F)F)c3)C2)ccc1OC (stereo not given)	i	i	i	i	i
NC1=NC2(CCN(Cc3ccccc3)CC2)n2c(nc3ccccc32)N1	i	87*	i	i	i
